# Measurements as given in ChEMBL document CHEMBL3576792, “Enhancement of antibiotic activity against multidrug-resistant bacteria by the efflux pump inhibitor 3,4-dibromopyrrole-2,5-dione isolated from a Pseudoalteromonas sp” (J Nat Prod, 2015).
# Calls of active or inactive are those of the source. The rule behind the calls is not given here.
# Columns and labels:
# Escherichia coli [1] = test: Antibacterial activity against Escherichia coli transformed with plasmid carrying MG1655 deltaBC/pXYM by p-iodonitrotetrazolium chloride colorimetric assay; type: functional
# Outline: (§1)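 Two-fold broth microdilution in Mueller-Hinton broth, read by p-iodonitrotetrazolium chloride colorimetric assay. MIC is the lowest concentration giving no visible growth. MG1655 ΔacrB ΔtolC strains carrying pABM or pXYM were always cultured with 100 μg/mL ampicillin and 1 mM IPTG. Medium, inoculum and 1% DMSO (final) served as negative control.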
# Escherichia coli [2] = test: Inhibition of AcrAB-TolC pump in Escherichia coli AG100 assessed as increase in intracellular H33342 fluorescence at >= 1 ug/ml after 60 mins by efflux inhibition assay; type: cell-based
# Outline: (§2)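 AG100 (wild-type K-12) or AG100A (ΔacrAB) cells were grown in Luria broth at 37 °C and 200 rpm to OD600 1.0, PBS-washed and diluted to OD600 0.3. Cells took up 2.5 μM Hoechst 33342 with 22 mM glucose at 37 °C for about 30 min, then compound (0.06–64 μg/mL) or PAβN (15.6 μg/mL) was added. Fluorescence (Ex 350/Em 460 nm) was followed for 60 min and corrected for background. The last four time points were compared to dye-only control by ANOVA with Dunnett's test, run in duplicate.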
# Escherichia coli [3] = test: Effect on intracellular H33342 accumulation in Escherichia coli AG100A after 60 mins by efflux inhibition assay; type: functional, organism-based; outline: as §2
# Escherichia coli [4] = test: Potentiation of ciprofloxacin-induced antibacterial activity Escherichia coli AG102 overexpressing AcrAB-TolC assessed as ciprofloxacin MIC by p-iodonitrotetrazolium chloride colorimetric assay; type: functional
# Outline: (§3)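 Checkerboard microdilution in Mueller-Hinton broth: two-fold dilutions of antibiotic crossed with dilutions of test compound above, at and below their MICs. Growth was read by INT colorimetric assay, with MIC as the lowest concentration showing no visible growth. FICs and FIC index were derived from these MICs. ΔBC/pABM and ΔBC/pXYM strains were grown with 100 μg/mL ampicillin and 1 mM IPTG.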
# Escherichia coli [5] = test: Potentiation of erythromycin-induced antibacterial activity Escherichia coli AG102 overexpressing AcrAB-TolC assessed as erythromycin MIC by p-iodonitrotetrazolium chloride colorimetric assay; type: functional; outline: as §3
# Escherichia coli [6] = test: Potentiation of erythromycin-induced antibacterial activity Escherichia coli transformed with plasmid carrying MG1655 deltaBC/pABM assessed as erythromycin MIC by p-iodonitrotetrazolium chloride colorimetric assay; type: functional; outline: as §3
# Escherichia coli [7] = test: Potentiation of kanamycin-induced antibacterial activity Escherichia coli AG102 overexpressing AcrAB-TolC assessed as kanamycin MIC by p-iodonitrotetrazolium chloride colorimetric assay; type: functional; outline: as §3
# Escherichia coli [8] = test: Potentiation of kanamycin-induced antibacterial activity Escherichia coli transformed with plasmid carrying MG1655 deltaBC/pXYM assessed as kanamycin MIC by p-iodonitrotetrazolium chloride colorimetric assay; type: functional; outline: as §3
# Escherichia coli [9] = test: Potentiation of piperacillin-induced antibacterial activity Escherichia coli transformed with plasmid carrying MG1655 deltaBC/pXYM assessed as piperacillin MIC by p-iodonitrotetrazolium chloride colorimetric assay; type: functional; outline: as §3
# Escherichia coli [10] = test: Potentiation of tetracycline-induced antibacterial activity Escherichia coli transformed with plasmid carrying MG1655 deltaBC/pABM assessed as tetracycline MIC by p-iodonitrotetrazolium chloride colorimetric assay; type: functional; outline: as §3
# Escherichia coli [11] = test: Potentiation of tetracycline-induced antibacterial activity Escherichia coli transformed with plasmid carrying MG1655 deltaBC/pXYM assessed as tetracycline MIC by p-iodonitrotetrazolium chloride colorimetric assay; type: functional; outline: as §3
# Escherichia coli [12] = test: Potentiation of ciprofloxacin-induced antibacterial activity Escherichia coli transformed with plasmid carrying MG1655 deltaBC/pABM by p-iodonitrotetrazolium chloride colorimetric assay; type: functional
# Escherichia coli [13] = test: Potentiation of erythromycin-induced antibacterial activity Escherichia coli transformed with plasmid carrying MG1655 deltaBC/pABM by p-iodonitrotetrazolium chloride colorimetric assay; type: functional
# Escherichia coli [14] = test: Potentiation of kanamycin-induced antibacterial activity Escherichia coli transformed with plasmid carrying MG1655 deltaBC/pXYM by p-iodonitrotetrazolium chloride colorimetric assay; type: functional
# Escherichia coli [15] = test: Potentiation of levofloxacin-induced antibacterial activity Escherichia coli transformed with plasmid carrying MG1655 deltaBC/pABM MIC by p-iodonitrotetrazolium chloride colorimetric assay; type: functional
# Escherichia coli [16] = test: Potentiation of oxacillin-induced antibacterial activity Escherichia coli transformed with plasmid carrying MG1655 deltaBC/pABM by p-iodonitrotetrazolium chloride colorimetric assay; type: functional, organism-based; outline: as §3
# Escherichia coli [17] = test: Potentiation of oxacillin-induced antibacterial activity Escherichia coli transformed with plasmid carrying MG1655 deltaBC/pXYM by p-iodonitrotetrazolium chloride colorimetric assay; type: functional
# Escherichia coli [18] = test: Potentiation of piperacillin-induced antibacterial activity Escherichia coli transformed with plasmid carrying MG1655 deltaBC/pABM by p-iodonitrotetrazolium chloride colorimetric assay; type: functional, organism-based; outline: as §3
# Escherichia coli [19] = test: Effect on intracellular H33342 accumulation in Escherichia coli AG100A delta acrAB mutant at 64 ug/ml after 60 mins by accumulation assay; type: functional
# Outline: (§4)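 Cells grown in Luria broth at 37 °C, 200 rpm to OD600 1.0, then washed twice in PBS and diluted in glucose-free PBS to OD600 0.3. H33342 was used at 2.5 μM with 22 mM glucose at 37 °C and allowed to accumulate for ~30 min. Compound was then added and fluorescence (Ex 350/Em 460 nm) followed for 60 min. Values are the mean RFU of the final 4 min, after media-plus-compound background was subtracted. Run in duplicate, n = 8.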
# Escherichia coli [20] = test: Effect on intracellular H33342 accumulation in Escherichia coli AG100A delta acrAB mutant at 0.06 ug/ml after 60 mins by accumulation assay; type: functional; outline: as §4
# Escherichia coli K-12 [21] = test: Inhibition of AcrAB-TolC pump in Escherichia coli K-12 AG100 assessed as increase in intracellular H33342 fluorescence at 4 ug/ml after 60 mins by efflux inhibition assay; type: cell-based
# Outline: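 Washed AG100 cells loaded for 60 min with 2.5 μM H33342 plus compound (no glucose, 25 °C). They were then pelleted, resuspended in ice-cold PBS and re-exposed to the same compound concentrations with or without glucose at 37 °C. Fluorescence (Ex 350/Em 460) followed for 30 min, no-glucose values subtracted, data normalized to loaded cells.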
# Escherichia coli K-12 [22] = test: Inhibition of AcrAB-TolC pump in Escherichia coli K-12 AG100 assessed as increase in intracellular H33342 fluorescence at 0.25 ug/ml after 60 mins by efflux inhibition assay; type: cell-based
# Escherichia coli [23] = test: Potentiation of chloramphenicol-induced antibacterial activity Escherichia coli AG102 overexpressing AcrAB-TolC by p-iodonitrotetrazolium chloride colorimetric assay; type: functional
# Escherichia coli [24] = test: Potentiation of chloramphenicol-induced antibacterial activity Escherichia coli transformed with plasmid carrying MG1655 deltaBC/pABM by p-iodonitrotetrazolium chloride colorimetric assay; type: functional
# Escherichia coli [25] = test: Antibacterial activity against Escherichia coli AG102 overexpressing AcrAB-TolC by p-iodonitrotetrazolium chloride colorimetric assay; type: functional; outline: as §1
compound,measurement,setting,value
O=C1NC(=O)C(Br)=C1Br,MIC,Escherichia coli [1],128 µg/mL
same,inhibition,Escherichia coli [2],Active
same,inhibition,Escherichia coli [3],inactive
same,MIC,Escherichia coli [4],2 µg/mL
same,MIC,Escherichia coli [5],128 µg/mL
same,MIC,Escherichia coli [6],64 µg/mL
same,MIC,Escherichia coli [7],2 µg/mL
same,MIC,Escherichia coli [8],32 µg/mL
same,MIC,Escherichia coli [9],256 µg/mL
same,MIC,Escherichia coli [10],128 µg/mL
same,MIC,Escherichia coli [11],8 µg/mL
same,fractional inhibitory concentration index (FICI),Escherichia coli [12],0.75
same,fractional inhibitory concentration index (FICI),Escherichia coli [13],0.19
same,fractional inhibitory concentration index (FICI),Escherichia coli [14],0.75
same,fractional inhibitory concentration index (FICI),Escherichia coli [15],0.75
same,fractional inhibitory concentration index (FICI),Escherichia coli [16],inactive
same,fractional inhibitory concentration index (FICI),Escherichia coli [17],0.27
same,fractional inhibitory concentration index (FICI),Escherichia coli [18],inactive
same,RFU,Escherichia coli [19],1090
same,RFU,Escherichia coli [20],1020
same,RFU,Escherichia coli K-12 [21],-101
same,RFU,Escherichia coli K-12 [22],-351
same,fractional inhibitory concentration index (FICI),Escherichia coli [23],0.5
same,fractional inhibitory concentration index (FICI),Escherichia coli [24],0.75
same,MIC,Escherichia coli [25],256 µg/mL
